MEKK2mut PB1 HTS: MEK5 binding signal on mutant MEKK2 PB1, primary screen, biochemical, multiplex bead flow cytometry, Alexa488-MEK5; Alexa488-MEK5 binding to MEKK2 mutant; percent response, % at 10 µM; 290,000 tested, 0.35% active; in the data active = percent response above about 24%, passing the limit was not always enough
UCH37 DUB inh: inhibitors of human UCH37 deubiquitinase, primary screen, biochemical, Ub-AMC cleavage, fluorescence; Ubiquitin carboxyl-terminal hydrolase isozyme L5 (Homo sapiens), Q9Y5K5; purified proteasome/UCH37; inhibition, % (concentration not given with the values); 330,000 tested, 0.33% active;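 active = mean inhibition over replicate wells above about 20%, limit read from the data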;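 also: 0% = compound-free wells with enzyme and 100% = wells lacking proteasome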
Target sequence (Q9Y5K5 whole entry, looked up): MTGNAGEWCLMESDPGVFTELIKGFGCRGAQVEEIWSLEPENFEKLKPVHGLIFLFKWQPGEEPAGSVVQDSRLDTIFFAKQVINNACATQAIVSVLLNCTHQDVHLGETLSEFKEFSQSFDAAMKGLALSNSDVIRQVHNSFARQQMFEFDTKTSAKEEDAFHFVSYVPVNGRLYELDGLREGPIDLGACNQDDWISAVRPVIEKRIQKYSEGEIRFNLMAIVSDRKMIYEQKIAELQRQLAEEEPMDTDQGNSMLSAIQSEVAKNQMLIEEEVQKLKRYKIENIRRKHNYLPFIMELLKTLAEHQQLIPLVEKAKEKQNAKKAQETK
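system = Proteasome-associated human UCH37 deubiquitinase | amount = 0.15 nM proteasome as dispensed | medium = pH 7.4 Tris-HCl (50 mM) with ovalbumin, ATP-MgCl2, DTT | incubation = 30 min preincubation with enzyme, 25 min cleavage at room temperature | detection = AMC fluorescence 355/460 nm | read-out basis = percent inhibition | controls = no-proteasome and no-compound wells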
MEKK2wt PB1 HTS: modulators of MEK5 binding to wildtype MEKK2, primary screen, biochemical, multiplex bead flow cytometry, Alexa488-MEK5; Mitogen-activated protein kinase kinase kinase 2 (Homo sapiens), Q9Y2U5; Alexa488-MEK5 binding to MEKK2 WT; actives lie on both sides; binding response (% of control), % at 10 µM; 290,000 tested, 1.1% active; in the data active = binding response below about 67% or above about 130%
T cell HTS: modulators of CD8 T cell-vesicle binding, primary screen, mouse 2C CD8+ T cells, flow cytometry | 2C CD8+ T cell-vesicle binding; hits give low values | response (vesicle binding), % at 7 µM | 330,000 tested, 0.068% active;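 active = response, share of CD8 T cells binding vesicles, and their 90th percentile fluorescence all below set limits, cut at about 80% in these data, passing the limit was not always enough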;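 also: values below 100% mean blocked vesicle binding to the CD8+ T cells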
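Assay system: 2C TCR transgenic mouse naive CD8+ T cells, MACS-purified | Read-out: CD8+ gate FL2 mean fluorescence as % of same-row positive control | Signal: High-throughput flow cytometry with anti-B7-1 and anti-CD8 staining | Timing: Binding step 1.5 h, 37 °C, antibody labelling 20 min, ice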
MEKK3 PB1 HTS: modulators of MEKK3-MEK5 PB1 binding, primary screen, biochemical, wildtype MEKK3, multiplex bead flow cytometry, Alexa488-MEK5; 290,000 tested, 1.4% active; bead-based flow cytometry, Alexa488-MEK5 binding to MEKK3; actives lie on both sides; 0 = blocked by unlabeled MEK5, 100 = vehicle; binding response (% of control), % at 10 µM; Mitogen-activated protein kinase kinase kinase 3 (Homo sapiens), Q99759;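 active = binding response more than 3 SD above or below the average of its plate-row segment, actives on both sides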;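 also: Alexa488 bead fluorescence after subtracting the streptavidin-only scavenger bead signal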
Rce1 inh: yeast Rce1p protease inhibitors, primary screen, biochemical, fluorescence, cell-free homogeneous. yeast membranes, quenched prenylated peptide cleavage fluorescence. CAAX prenyl protease 2 (Saccharomyces cerevisiae (strain ATCC 204508 / S288c)), Q03530. 290,000 tested, 0.27% active. AID 2563, 2010. calls only;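 active = fall in fluorescence gain of 50% or more versus controls, with final raw signal at or below 3038400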;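 also: plate controls were neutral control wells for no effect and wells lacking membranes for full effect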
Target sequence (Q03530 whole entry, looked up): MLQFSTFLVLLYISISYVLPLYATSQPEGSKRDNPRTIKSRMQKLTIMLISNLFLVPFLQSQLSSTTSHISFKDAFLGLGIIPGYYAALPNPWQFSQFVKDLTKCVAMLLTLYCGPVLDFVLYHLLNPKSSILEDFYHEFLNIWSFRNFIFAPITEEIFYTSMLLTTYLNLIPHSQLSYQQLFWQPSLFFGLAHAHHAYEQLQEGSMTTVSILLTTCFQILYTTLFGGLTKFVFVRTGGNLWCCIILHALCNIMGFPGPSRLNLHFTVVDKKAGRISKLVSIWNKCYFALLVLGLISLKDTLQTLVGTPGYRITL
MEKK2wt confirm: modulators of MEK5 binding to wildtype MEKK2, confirmation, biochemical, single concentration, multiplex bead flow cytometry; shares compounds with MEKK3 PB1 HTS; Alexa488-MEK5 binding to MEKK2 WT; actives lie on both sides; binding response (% of control), % at 10 µM; 5,900 tested, 2.4% active; AID 1892, 2009; in the data active = binding response below about 16% or above about 210%; inactive = in between
MEKK2mut confirm: mutant MEKK2 PB1-MEK5 binding signal retest – biochemical, single concentration, multiplex bead flow cytometry, confirmation | AID 1893, 2009 | percent response, % at 10 µM | shares compounds with MEKK3 PB1 HTS | 5,900 tested, 2% active | Alexa488-MEK5 binding to MEKK2 mutant; in the data active = percent response mostly above about 71%, no sharp cut-off; inactive = mostly below about 38%;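 also: higher means compound restores mutant binding toward wildtype level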
MEKK3 confirm: MEKK3 wild-type PB1 binding to MEK5, inhibitors, confirmation, biochemical, bead multiplex flow cytometry, single concentration, wildtype; shares compounds with MEKK3 PB1 HTS; Alexa488-MEK5 binding to MEKK3; hits give low values; binding response (% of control), % at 10 µM; 5,900 tested, 1.8% active; AID 1894, 2009;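 active = binding response below 72% of control, or above a set upper limit, though filed actives all read lower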;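 also: 100% = DMSO only wells and 0% = binding blocked by excess unlabeled MEK5; lower values mean stronger disruption of MEK5 binding to MEKK3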
An asterisk follows results filed as active; i = inactive; x = no result given; [ ] = remark or other dose. This is a sample that favours compounds with a hit; in the whole collection about 2.5% have one here.

SMILES	MEKK2mut PB1 HTS	UCH37 DUB inh	MEKK2wt PB1 HTS	T cell HTS	MEKK3 PB1 HTS	Rce1 inh	MEKK2wt confirm	MEKK2mut confirm	MEKK3 confirm
CC1=CC(=N/N=C2/NC(=O)C(CC(=O)Nc3ccccc3)S2)CC(C)(C)C1 (stereo not given)	x	0.8	x	x	x	x	x	x	x
NC(=NOC(=O)CSc1ccccc1)c1ccc([N+](=O)[O-])cc1	x	3.0	x	x	x	x	x	x	x
O=C1S/C(=C\c2ccc(O)c([N+](=O)[O-])c2)C(=O)N1Cc1cccc([N+](=O)[O-])c1	-8.0	x	84.0	237.5	91.0	i	x	x	x
Cc1ccc(N2CCN(N=Cc3ccccc3[N+](=O)[O-])CC2)cc1	x	4.2	x	x	x	x	x	x	x
O=C(NCc1nc(-c2ccc(C(F)(F)F)cc2)no1)c1cccs1	3.0	-1.7	110.0	951.9	109.0	i	x	x	x
CC1(C)OC(=O)C(=Cc2ccc(-c3ccc(Cl)c(C(=O)O)c3)o2)C(=O)O1	-9.0	2.2	86.0	547.0	79.0	i	x	x	x
CCc1ccc(OCC(=O)NN=C(C)c2ccccc2OC(F)F)cc1	x	1.0	x	x	x	x	x	x	x
CCOC(=O)c1sc2cc([N+](=O)[O-])cc(SCC(C)C)c2c1N	28.0*	1.9	16.0*	84.3	103.0	i	112.0	6.0	101.0
COCCNC(=O)C1CCCN(S(=O)(=O)c2c(C)noc2/C=C/c2cccs2)C1 (stereo not given)	-1.0	2.7	98.0	108.9	101.0	i	x	x	x
CCCCCCCCCCOC(=O)Cn1c(COc2ccccc2OC)[n+](C)c2ccccc21	61.0*	x	238.0*	113.0	111.0	i	251.0*	141.0*	112.0
CCN1/C(=C/C=C/c2sc3ccccc3[n+]2CC)Sc2ccccc21	x	2.7	x	168.2	x	i	x	x	x
CCC12CC3CC(C1)CC(C(=O)NNC(N)=O)(C3)C2	18.0	1.1	122.0	131.0	128.0*	x	95.0	-5.0	97.0
Cc1ccc(N(CC(N)=O)C2SC(=O)N(C)C2=O)cc1 (stereo not given)	5.0	1.0	125.0	708.2	126.0*	i	102.0	-5.0	98.0
Cc1cccc(-c2nc(NCCCN(C)C)c3ccccc3n2)c1	13.0	2.6	135.0*	190.7	105.0	i	112.0	7.0	102.0
COc1ccc(Br)cc1C=NNC(=O)c1ccc(OC)c(OC)c1	x	2.8	x	x	x	x	x	x	x
NCCNc1ccc(C(=O)N2c3ccccc3Sc3ccccc32)cc1[N+](=O)[O-]	37.0*	5.5	182.0*	137.6	114.0	i	167.0	48.0	111.0
CCN(CC(=O)NC(C)(C)C)C(=O)CCl	0.0	1.0	104.0	734.6	136.0*	i	99.0	-2.0	99.0
CCN(C(=O)COC(=O)c1cnc(C)cn1)C1CCCCC1	-17.0	7.4	2.0*[inhibitor]	164.3	1.0*[inhibitor]	i	99.0	-5.0	99.0
CC(=NNC(=S)NCc1ccccc1)C1CCCCC1	x	-243.5	x	x	x	x	x	x	x
CC1=C(C#N)C(=O)NC(=O)/C1=C/c1ccc(-c2ccc(S(N)(=O)=O)cc2)o1	-13.0	-12.8	3.0*[inhibitor]	850.1	7.0*[inhibitor]	i	82.0	-12.0	88.0
Cn1c(=O)c([N+](=O)[O-])c(NCCc2ccccc2)c2ccccc21	1.0	5.4	106.0	260.8	129.0*	i	105.0	5.0	107.0
Cc1cnc(C(=O)OCC(=O)NC2CCCCCCC2)cn1	-3.0	3.2	97.0	213.0	97.0	i	x	x	x
COc1ccc(C)cc1Nc1n[n+](-c2ccccc2)c(-c2c(Cl)cccc2Cl)s1	7.0	6.4	127.0	298.2	109.0	i	x	x	x
COc1ccc2nc(NC(=O)Cn3cnc4ccccc4c3=O)sc2c1	-31.0	-5.8	49.0*[inhibitor]	119.4	68.0*[inhibitor]	i	102.0	2.0	100.0
Cc1ccc2nc(Cl)c(C=NNc3nc(C)cc(C)n3)c(=O)n2c1	x	-11.3	x	x	x	x	x	x	x
SMILES	MEKK2mut PB1 HTS	UCH37 DUB inh	MEKK2wt PB1 HTS	T cell HTS	MEKK3 PB1 HTS	Rce1 inh	MEKK2wt confirm	MEKK2mut confirm	MEKK3 confirm
COCCSc1nnc(NS(=O)(=O)c2ccc(F)cc2)s1	0.0	2.0	119.0	310.7	136.0*	x	105.0	19.0	106.0
COc1cc(C=Nn2c(-c3ccccc3)n[nH]c2=S)cc(OC)c1OC	x	5.5	x	x	x	x	x	x	x
Cc1ccc(S(=O)(=O)NCCC(=O)NCCN2CCCCCC2)cc1	54.0*	1.4	227.0*	384.6	102.0	i	138.0	7.0	80.0
O=[N+]([O-])c1ccc(N/N=C/c2ccccc2O)cc1	2.0	x	102.0	191.2	104.0	i	x	x	x
COc1ccc(-c2nnc(OCc3ccccc3)c3ccccc23)cc1	0.0	-0.7	104.0	92.3	129.0*	i	110.0	9.0	110.0
COc1ccc(COC(=O)NN=C(C)CC(=O)Nc2ccc(Cl)cc2)cc1	x	5.1	x	x	x	x	x	x	x
COc1ccc(C=N/N=C2/NC(=O)C(CC(=O)NC(N)=O)S2)cc1 (stereo not given)	x	3.2	x	x	x	x	x	x	x
CCCCNC(=O)C1CCCN1C(=O)NC1CCCCC1 (stereo not given)	0.0	0.2	3.0*[inhibitor]	80.6	2.0*[inhibitor]	i	96.0	-6.0	98.0
Nc1nnc(SCC(=O)NC23CC4CC(CC(C4)C2)C3)s1	-18.0	2.9	39.0*[inhibitor]	723.1	41.0*[inhibitor]	i	110.0	5.0	103.0
COc1cc(C=NNC(=O)Cn2cnc3c2c(=O)n(C)c(=O)n3C)cc(OC)c1OC	x	0.3	x	x	x	x	x	x	x
COc1ccc(C=NNC(=O)CCC(=O)Nc2ccc(F)cc2)c(OC)c1	x	3.9	x	x	x	x	x	x	x
COc1ccc(C=NNC(=O)c2c(C)nc3ccc(Br)cn23)cc1	x	-46.5	x	x	x	x	x	x	x

Source: PubChem BioAssay
